This note sets out measurements from ChEMBL document CHEMBL2390912, “Aromatic glycosyl disulfide derivatives: evaluation of their inhibitory activities against Trypanosoma cruzi” (Bioorg Med Chem Lett, 2013).

Assay [1] deals with Trypanosoma cruzi. Briefly: Trypanocidal activity against Trypanosoma cruzi Y trypomastigotes infected in human HeLa cells at 37 degC after 18 hrs by resazurin assay. The class given is functional, organism-based. In a few lines: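 Tissue culture-derived trypomastigotes treated for 18 h at 37 °C. Read-out by fluorescence.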
On the technique in general: Alamar Blue is a resazurin reagent that responds to reducing activity.

For assay [2], the system named is Trypanosoma cruzi. Briefly: Trypanocidal activity against Trypanosoma cruzi Y trypomastigotes infected in human HeLa cells at 4 degC after 18 hrs by hemocytometric analysis. The class given is functional, organism-based.

Take `O=C(Cn1ccnc1[N+](=O)[O-])NCc1ccccc1` [BENZNIDAZOLE]: the IC50 in assay [1] was 25.6 µM; in assay [2], at least 500 µM.

The term IC50 denotes the concentration needed to halve the response being measured. Lower therefore signals greater potency in that assay.
